Source: PMC6839502 (Journal of Alzheimer's Disease, 2019)
Where two headings read alike, the source gives them in different places.

How the values were obtained:
hERG = conditions: in vitro and in vivo preclinical safety and toxicology studies; cited from earlier work
CYP3A4/5 = conditions: in vitro experiments; ref data on file; cited from earlier work
[1] = type: in vivo, human; conditions: for AUCtau / Cmax / CL/F / Cmin / Rac (observed accumulation ratio) / Vz/F / AUCinf: geometric mean (% CV); for t1/2: arithmetic mean±SD
Summary of the method: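 Healthy adults (18–55 y) or older subjects (60–85 y) received oral QD doses for 14 days, fasted on Day 1. Plasma was sampled pre-dose and at 0.5, 1, 2, 4, 8, 12, and 24 h, plus 1.5 h (B8271001) or 6 h (B8271004). Day 14 sampling extended to 120 h. Urine was also collected. Samples were analysed by validated HPLC-MS/MS; plasma LLOQ 0.500 or 5.00 ng/mL, urine LLOQ 0.050 ng/mL. Parameters were derived by non-compartmental analysis.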

BACE1 over BACE 2 = conditions: fluorescence polarization (FP) assay; cited from earlier work
Cathepsin D (Cat D) = conditions: FP assay; cited from earlier work
[2] = 5 mg QD, Day 14, healthy adults
[3] = 15 mg QD, Day 1, healthy adults
[4] = 15 mg QD, Day 7, healthy adults
[5] = 15 mg QD, Day 14, healthy adults
[6] = 50 mg QD, Day 1, healthy adults
[7] = 50 mg QD, Day 1, healthy older subjects
[8] = 50 mg QD, Day 7, healthy adults
[9] = 50 mg QD, Day 14, healthy adults
[10] = 50 mg QD, Day 14, healthy older subjects
[11] = 50 mg or 125 mg QD, healthy older subjects
[12] = 125 mg QD, Day 1, healthy adults
[13] = 125 mg QD, Day 1, healthy older subjects
[14] = 125 mg QD, Day 7, healthy adults
[15] = 125 mg QD, Day 14, healthy adults
[16] = 125 mg QD, Day 14, healthy older subjects
[17] = 275 mg QD, Day 1, healthy adults
[18] = 275 mg QD, Day 7, healthy adults
[19] = 275 mg QD, Day 14, healthy adults
[20] = multiple doses, healthy adults (Part B)
[21] = single 3 mg fasted, healthy adults
[22] = single 12 mg fasted, healthy adults
[23] = single 40 mg fasted, healthy adults
[24] = single 160 mg fasted, healthy adults
[25] = single 200 mg fasted, healthy adults
[26] = single 200 mg fed, healthy adults
[27] = single 400 mg fasted, healthy adults
[28] = single 540 mg fasted, healthy adults

Structure (SMILES): C[C@H]1C[C@H]2CSC(N)=N[C@@]2(c2nc(NC(=O)c3ccc(OC(F)F)cn3)cs2)CO1 [PF-06751979]
- hERG inhibition (hERG): weak hERG inhibition
- CYP3A4/5 inhibition (CYP3A4/5): weak metabolism-dependent inhibitor
- AUCtau ([1]; 5 mg QD, Day 1, healthy adults): 167.7 (18) ng.hr/mL
- Cmax ([1]; 5 mg QD, Day 1, healthy adults): 10.12 (22) ng/mL
- Tmax ([1]; 5 mg QD, Day 1, healthy adults, median (range)): 3.98 (2.03–12.3) h
- AUCtau ([1]; 5 mg QD, Day 7, healthy adults): 395.2 (20) ng.h/mL
- Cmax ([1]; 5 mg QD, Day 7, healthy adults): 20.68 (22) ng/mL
- Tmax ([1]; 5 mg QD, Day 7, healthy adults, median (range)): 6.02 (3.95–8.05) h
- t1/2 [1, 2]: 37.15 ± 5.20 h
- AUCtau [1, 2]: 422.2 (20) ng.hr/mL
- CL/F [1, 2]: 197.1 (20) mL/min
- Cmax [1, 2]: 22.41 (23) ng/mL
- Cmin [1, 2]: 12.55 (22) ng/mL
- Rac (observed accumulation ratio) [1, 2]: 2.52 (12)
- Vz/F [1, 2]: 628.7 (18) L
- Tmax ([1]; 5 mg QD, Day 14, healthy adults, median (range)): 4.01 (3.98–8.02) h
- AUCtau [1, 3]: 478.8 (20) ng.hr/mL
- Cmax [1, 3]: 28.90 (22) ng/mL
- Tmax ([1]; 15 mg QD, Day 1, healthy adults, median (range)): 4.07 (4.00–7.83) h
- AUCtau [1, 4]: 1149 (12) ng.h/mL
- Cmax [1, 4]: 64.34 (12) ng/mL
- Tmax ([1]; 15 mg QD, Day 7, healthy adults, median (range)): 4.02 (2.17–8.03) h
- t1/2 [1, 5]: 30.65 ± 3.19 h
- AUCtau [1, 5]: 1152 (13) ng.hr/mL
- CL/F [1, 5]: 216.9 (12) mL/min
- Cmax [1, 5]: 64.63 (14) ng/mL
- Cmin [1, 5]: 32.75 (14) ng/mL
- Rac (observed accumulation ratio) [1, 5]: 2.41 (14)
- Vz/F [1, 5]: 573.2 (12) L
- Tmax ([1]; 15 mg QD, Day 14, healthy adults, median (range)): 4.05 (4.02–7.87) h
- AUCtau [1, 6]: 1739 (14) ng.hr/mL
- Cmax [1, 6]: 120.6 (17) ng/mL
- Tmax ([1]; 50 mg QD, Day 1, healthy adults, median (range)): 2.99 (1.02–4.07) h
- AUCtau [1, 7]: 1621 (22) ng.hr/mL
- Cmax [1, 7]: 102.9 (25) ng/mL
- Tmax ([1]; 50 mg QD, Day 1, healthy older subjects, median (range)): 4.00 (2.02–7.98) h
- AUCtau [1, 8]: 4181 (20) ng.h/mL
- Cmax [1, 8]: 241.1 (20) ng/mL
- Tmax ([1]; 50 mg QD, Day 7, healthy adults, median (range)): 3.83 (1.43–4.07) h
- t1/2 [1, 9]: 37.36 ± 5.91 h
- AUCtau [1, 9]: 4236 (24) ng.hr/mL
- CL/F [1, 9]: 196.9 (24) mL/min
- Cmax [1, 9]: 245.7 (21) ng/mL
- Cmin [1, 9]: 120.4 (25) ng/mL
- Rac (observed accumulation ratio) [1, 9]: 2.43 (15)
- Vz/F [1, 9]: 629.0 (27) L
- Tmax ([1]; 50 mg QD, Day 14, healthy adults, median (range)): 3.00 (0.88–8.08) h
- t1/2 [1, 10]: 39.95 ± 3.18 h
- AUCtau [1, 10]: 4505 (20) ng.h/mL
- CL/F [1, 10]: 184.9 (20) mL/min
- Cmax [1, 10]: 256.4 (23) ng/mL
- Cmin [1, 10]: 135.8 (18) ng/mL
- Vz/F [1, 10]: 637.4 (23) L
- Tmax ([1]; 50 mg QD, Day 14, healthy older subjects, median (range)): 4.00 (2.00–4.20) h
- Median Tmax [1, 11]: 4 h
- Steady state achieved by [1, 11]: ≤ 7 days
- AUCtau [1, 12]: 6380 (15) ng.hr/mL
- Cmax [1, 12]: 442.7 (20) ng/mL
- Tmax ([1]; 125 mg QD, Day 1, healthy adults, median (range)): 4.00 (2.00–6.03) h
- AUCtau [1, 13]: 5238 (24) ng.hr/mL
- Cmax [1, 13]: 377.1 (30) ng/mL
- Tmax ([1]; 125 mg QD, Day 1, healthy older subjects, median (range)): 4.00 (2.00–4.03) h
- AUCtau [1, 14]: 13810 (16) ng.h/mL
- Cmax [1, 14]: 818.7 (19) ng/mL
- Tmax ([1]; 125 mg QD, Day 7, healthy adults, median (range)): 3.00 (2.00–6.00) h
- t1/2 [1, 15]: 30.73 ± 5.75 h
- AUCtau [1, 15]: 13990 (14) ng.hr/mL
- CL/F [1, 15]: 149.0 (14) mL/min
- Cmax [1, 15]: 837.6 (16) ng/mL
- Cmin [1, 15]: 390.3 (18) ng/mL
- Rac (observed accumulation ratio) [1, 15]: 2.19 (11)
- Vz/F [1, 15]: 390.5 (23) L
- Tmax ([1]; 125 mg QD, Day 14, healthy adults, median (range)): 4.00 (2.00–12.00) h
- t1/2 [1, 16]: 40.76 ± 3.90 h
- AUCtau [1, 16]: 14750 (23) ng.h/mL
- CL/F [1, 16]: 141.4 (23) mL/min
- Cmax [1, 16]: 879.4 (28) ng/mL
- Cmin [1, 16]: 429.9 (23) ng/mL
- Vz/F [1, 16]: 496.1 (30) L
- Tmax ([1]; 125 mg QD, Day 14, healthy older subjects, median (range)): 4.00 (2.00–4.03) h
- AUCtau [1, 17]: 13260 (18) ng.hr/mL
- Cmax [1, 17]: 983.0 (18) ng/mL
- Tmax ([1]; 275 mg QD, Day 1, healthy adults, median (range)): 4.00 (2.00–4.00) h
- AUCtau [1, 18]: 31210 (14) ng.h/mL
- Cmax [1, 18]: 2000 (14) ng/mL
- Tmax ([1]; 275 mg QD, Day 7, healthy adults, median (range)): 2.00 (2.00–4.00) h
- t1/2 [1, 19]: 37.79 ± 7.73 h
- AUCtau [1, 19]: 29470 (12) ng.hr/mL
- CL/F [1, 19]: 155.3 (13) mL/min
- Cmax [1, 19]: 1869 (14) ng/mL
- Cmin [1, 19]: 868.5 (15) ng/mL
- Rac (observed accumulation ratio) [1, 19]: 2.27 (11)
- Vz/F [1, 19]: 498.3 (27) L
- Tmax ([1]; 275 mg QD, Day 14, healthy adults, median (range)): 4.00 (2.00–4.00) h
- Mean of dose recovered unchanged in the urine ([1]; across the dose range studied, multiple doses): 7–10%
- Median Tmax ([1]; fasted state, single doses 3 mg to 540 mg and multiple doses up to 275 mg QD, healthy adults): 3 to 4 h
- Mean t1/2 across doses ([1]; healthy adults): 29 to 39 h
- Observed t1/2 ([1]; healthy older subjects): approximately 40 h
- Plasma accumulation at Day 14 ([1]; healthy older subjects): 2.8 fold
- Accumulation on Day 14 [1, 20]: 2.1- to 2.5 fold
- Steady state achieved by [1, 20]: ≤ 7 days
- t1/2 [1, 21]: 29.30 ± 0.60 h
- AUCinf [1, 21]: 289.7 (8) ng.hr/mL
- CL/F [1, 21]: 172.3 (8) mL/min
- Cmax [1, 21]: 8.4 (14) ng/mL
- Vz/F [1, 21]: 436.8 (6) L
- Tmax ([1]; single 3 mg fasted, healthy adults, median (range)): 4.03 (4.00–8.00) h
- t1/2 [1, 22]: 32.94 ± 4.92 h
- AUCinf [1, 22]: 1142 (25) ng.hr/mL
- CL/F [1, 22]: 175.0 (25) mL/min
- Cmax [1, 22]: 27.4 (36) ng/mL
- Vz/F [1, 22]: 494.8 (20) L
- Tmax ([1]; single 12 mg fasted, healthy adults, median (range)): 4.11 (2.0–12.00) h
- t1/2 [1, 23]: 32.12 ± 3.64 h
- AUCinf [1, 23]: 3121 (25) ng.hr/mL
- CL/F [1, 23]: 213.4 (25) mL/min
- Cmax [1, 23]: 78.7 (30) ng/mL
- Vz/F [1, 23]: 591.4 (26) L
- Tmax ([1]; single 40 mg fasted, healthy adults, median (range)): 4.08 (2.00–8.05) h
- t1/2 [1, 24]: 39.33 ± 8.20 h
- AUCinf [1, 24]: 17050 (18) ng.hr/mL
- CL/F [1, 24]: 156.3 (18) mL/min
- Cmax [1, 24]: 530.8 (41) ng/mL
- Vz/F [1, 24]: 523.2 (25) L
- Tmax ([1]; single 160 mg fasted, healthy adults, median (range)): 3.03 (1.87–4.08) h
- t1/2 [1, 25]: 35.20 ± 8.97 h
- AUCinf [1, 25]: 22850 (17) ng.hr/mL
- CL/F [1, 25]: 145.8 (17) mL/min
- Cmax [1, 25]: 643.2 (19) ng/mL
- Vz/F [1, 25]: 433.7 (18) L
- Tmax ([1]; single 200 mg fasted, healthy adults, median (range)): 4.00 (2.00–6.07) h
- Food effect on plasma exposure (Cmax and AUCinf) ([1]; single 200 mg fed vs fasted): no apparent food effect
- t1/2 [1, 26]: 33.38 ± 6.25 h
- AUCinf [1, 26]: 23260 (15) ng.hr/mL
- CL/F [1, 26]: 143.3 (15) mL/min
- Cmax [1, 26]: 630.2 (9) ng/mL
- Vz/F [1, 26]: 408.1 (16) L
- Tmax ([1]; single 200 mg fed, healthy adults, median (range)): 6.00 (4.00–8.00) h
- Tmax ([1]; single 200 mg in a fed state): 6 h
- t1/2 [1, 27]: 34.70 ± 8.97 h
- AUCinf [1, 27]: 44980 (17) ng.hr/mL
- CL/F [1, 27]: 148.3 (17) mL/min
- Cmax [1, 27]: 1436.0 (10) ng/mL
- Vz/F [1, 27]: 433.0 (19) L
- Tmax ([1]; single 400 mg fasted, healthy adults, median (range)): 3.02 (2.00–4.00) h
- t1/2 [1, 28]: 35.85 ± 8.10 h
- AUCinf [1, 28]: 63420 (9) ng.hr/mL
- CL/F [1, 28]: 142.0 (9) mL/min
- Cmax [1, 28]: 1829.0 (19) ng/mL
- Vz/F [1, 28]: 431.1 (19) L
- Tmax ([1]; single 540 mg fasted, healthy adults, median (range)): 3.01 (2.00–6.02) h
- Selectivity for BACE1 over BACE2 (BACE1 over BACE 2): 6.4 fold
- Selectivity over Cathepsin D (Cathepsin D (Cat D)): ~2500 fold
